Rows were chosen to be rich in hits. Some 1.2% of all compounds tested hit in one or more screens of this group.
PfG6PD inh – PfG6PD (Plasmodium falciparum) enzyme inhibition. PfGluPho enzyme, NADPH resazurin-diaphorase fluorescence. inhibition, % at 20 µM. 0.78% of 350,000 active. AID 504690;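 active = inhibition reaching at least a set limit at 20 µM in the primary screen, cut at about 59% in these data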;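 also: 0% = DMSO wells with substrate and 100% = DMSO wells lacking glucose-6-phosphate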
G6PDH CS – inhibits Leuconostoc G6PDH, flagging false hits in G6PDH-based assays. AID 1020. 0.12% of 200,000 active. Purified L. mesenteroides G6PDH, diaphorase/resazurin coupled fluorescence, 45 min. inhibition, % at 5 µM; in the data active = inhibition above about 50%
Diaphorase inh – diaphorase inhibition or chemical oxidation counter-screen; diaphorase resazurin-to-resorufin fluorescence, NADH, 16 min; bacterial (C. kluyveri) enzyme, not human; inhibition, % at 20 µM; 0.69% of 190,000 active; AID 1217;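 active = primary screen inhibition at 20 µM above a set limit, cut at about 50% in these data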;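 also: plate controls were DMSO with full reaction for no effect and wells lacking NADH for full effect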
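Test system: diaphorase enzyme from Clostridium kluyveri; amount: diaphorase at 0.14 U/mL in enzyme working solution; detection: fluorescence of resorufin formed from resazurin, Ex 544/Em 590 nm; times: reaction incubation of 16 min at room temperature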
Diaph act CS – activates diaphorase or chemically reduces, flagging diaphorase assay artifacts. Diaphorase/resazurin coupled assay, resorufin fluorescence, 16 min; stronger effect = higher value; 1 = vehicle wells, 0 = NADH-free wells. activation factor at 20 µM. 0.005% of 190,000 active. AID 1229;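 active = diaphorase activity raised at least twofold by the compound at 20 µM; inactive = activation factor below 2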
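Material: purified diaphorase enzyme from Clostridium kluyveri; Also added: 0.114 mM NADH and 0.1 mM resazurin, final amounts; Doses: single compound dose of 20 µM, 1% DMSO final; Times: 16 min enzyme reaction, ambient temperature; Detection: resorufin fluorescence, excitation 544 nm, emission 590 nm; Measure: increased resorufin signal from activators or reducing compounds.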
HKDC1 inhibitor – inhibitors of human hexokinase HKDC1; recombinant HKDC1, G6PDH/diaphorase resazurin coupled fluorescence; 0.16% of 340,000 active; inhibition, % at 20 µM; Q2TB90; AID 493160;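 active = inhibition above about 35% when tested at 20 µM, limit read from the data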;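 also: plate controls were DMSO wells with enzyme for no effect and DMSO wells lacking enzyme for full effect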
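test system = in-house recombinant HK5 (HKDC1) enzyme | amount = HKDC1 at 5 µg/mL | control set = DMSO-enzyme wells negative, buffer-substituted wells positive | compound = one dose of 20 µM, 1% DMSO | schedule = reaction time 90 min, room temperature, protected from light | technique = resorufin fluorescence at 613 nm | reagent = glucose with 1 mM ATP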
An asterisk follows results filed as active; / = no result shown.

SMILES	PfG6PD inh	G6PDH CS	Diaphorase inh	Diaph act CS	HKDC1 inhibitor
COc1ccc(Br)cc1C(=O)Nc1ccc(C(=O)O)cc1	-1.2	4.3	91.5*	0.1	-6.2
Cc1ccc(NC2=C/C(=N/S(=O)(=O)c3cccs3)c3ccccc3C2=O)cc1	29.9	50.4*	15.6	0.8	6.9
CCOC(=O)C1c2cccc(O)c2CCN1C(C)=O (configuration not stated)	1.8	/	/	/	/
O=C(O)c1cccc(COc2cccc3ccccc23)c1	-14.9	/	/	/	9.0
O=C1CN(C(=O)CNCc2cccc(Cl)c2)c2ccccc2N1	10.7	/	/	/	-8.6
COc1cccc(COC(=O)CSCC(=O)Nc2ccc(C)cc2)c1OC	9.0	/	/	/	/
Cc1cccc2cc(C(c3nnnn3CC3CCCO3)N3CCc4ccccc4C3)c(=O)[nH]c12 (configuration not stated)	7.9	21.7	55.1*	0.4	22.2
CCOc1ccc(-n2c(=S)sc3c(=O)[nH]c(SCC(=O)C(C)(C)C)nc32)cc1	5.7	1.3	67.5*	0.3	0.9
Cc1ccc2nc(/C(C#N)=C/c3ccc(-c4ccccc4C(=O)O)o3)[nH]c2c1	4.3	/	/	/	6.3
O=C1/C(=C/c2ccco2)SC(=S)N1C1CCS(=O)(=O)C1 (configuration not stated)	7.3	12.8	61.1*	0.4	-3.2
COc1ccc(NC(=O)c2cc3cccc(OC)c3oc2=Nc2ccc(C(=O)O)cc2)cc1OC	-4.3	-1.6	77.8*	0.2	16.4
COc1cc(/C=C2\SC(=O)NC2=O)ccc1Oc1ccc([N+](=O)[O-])cc1[N+](=O)[O-]	8.5	-7.5	59.0*	0.4	2.5
Cc1ccc(CC(=S)N2CCOCC2)cc1	47.5	6.9	-9.7	1.1	-14.2
CC(O)C(=O)N/N=C/c1cccc2ccccc12 (configuration not stated)	14.3	-0.9	1.4	1	-11.1
COC(=O)c1ccc(COC(=O)c2ccc(CS(=O)(=O)c3ccc(C)cc3)cc2)cc1	-2.2	0.2	-1.8	1	-3.4
CCOc1ccc(CCNC(=O)COC(=O)c2[nH]c(C)c(C(C)=O)c2C)cc1OCC	-17.4	/	/	/	/
CCOc1ccc2c(c1)C(C)=CC(C)(C)N2C(=O)Nc1ccccc1	77.6*	18.4	47.6	0.5	3.9
CSc1ncnc2c1ncn2CCCN1CCN(c2ccccn2)CC1	-22.4	/	/	/	/
Nc1nc(=S)[nH]c2c1C1(CCCCC1)Cc1ccccc1-2	-3.5	-8.2	53.2*	0.5	16.0
COC(=O)c1ccccc1NC(=O)c1cnn2c(C(F)F)cc(C3CC3)nc12	-28.9	-33.9	-3.3	1	-3.9
NC(=O)c1cc2ccccc2o/c1=N/NC(=O)c1cccs1	17.8	2.5	69.3*	0.3	-5.9
CCCCN1C(=O)C(CC(=O)NC2CC2)CC(C(=O)N(CC)CC)=C1C (configuration not stated)	-4.9	/	/	/	/
CC(OC(=O)Cc1n[nH]c(=O)c2ccccc12)C(=O)N(C)c1ccccc1 (configuration not stated)	9.5	/	/	/	/
COC(=O)C1=C(C)N(C)C(=O)NC1c1cc2c(cc1[N+](=O)[O-])OCO2 (configuration not stated)	29.5	10.0	59.0*	0.4	0.9
CCC1(C)Cc2c(sc3nnn(Cc4ccccc4Cl)c(=O)c23)CO1 (configuration not stated)	20.5	3.7	57.3*	0.4	-5.5
SMILES	PfG6PD inh	G6PDH CS	Diaphorase inh	Diaph act CS	HKDC1 inhibitor
Cc1ccc(-n2c(=S)[nH]c3sc4c(c3c2=O)CCC4)cc1	8.1	-6.6	53.1*	0.5	1.7
COC(=O)c1c(NC(=O)c2cccc([N+](=O)[O-])c2)sc(C(N)=O)c1C	9.1	5.4	72.1*	0.3	-10.8
Cc1ccc2cc(C(c3nnnn3CC3CCCO3)N3CCCC4(CCCCC4)C3)c(=O)[nH]c2c1 (configuration not stated)	38.9	/	/	/	-0.4
O=c1[nH]sc2ccccc12	65.1*	2.4	-12.5	1.1	-4.6
O=C(NCc1cccc(F)c1)C1CCC(=O)N(C2CC2)C1 (configuration not stated)	-4.6	/	/	/	-1.4
COc1ccc(-n2cnnc2SCC(=O)NC2CC2)cc1	-2.9	/	/	/	/
Cc1ccc(-n2c(C)cc(=O)cc2C)c(C)c1	15.7	14.8	7.9	0.9	-11.4
CCC(C)C(NS(=O)(=O)c1ccc(C)cc1)C(=O)Oc1ccc2c3c(c(=O)oc2c1)CCC3 (configuration not stated)	13.8	9.2	18.3	0.8	-1.7
Cc1ccc(CNC(=O)c2ccc3c(=O)[nH]c4c(C(=O)NCC5CCCO5)sc(=S)n4c3c2)cc1 (configuration not stated)	-4.0	4.7	78.7*	0.2	22.6
